Reference: the array DNA melting data of Ke et al. (doi:10.1101/2024.01.08.574731)

Assays:
[1] = folding enthalpy; higher = less favourable; fluorescence melt of hairpins on a sequencing array, two-state fit; details: sodium 0.088 M
Method in brief: (§1)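 Melting temperature and folding enthalpy were obtained by bootstrapped two-state fitting. Fits used Cy3 fluorescence of library hairpins with annealed Cy3 and quencher oligos on a sequenced MiSeq flow cell, imaged in 50 mM Na-HEPES pH 8.0, 25 mM NaCl in 2.5 °C steps up to 60 °C and normalised to pre-quench Cy3 and control constructs. Four replicates were combined by inverse-variance weighting, and fitted temperatures were raised by 9.35 °C to match UV melts.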

[2] = melting temperature; fluorescence melt of hairpins on a sequencing array, two-state fit, raised by 9.35 °C to match UV melts; details: sodium 0.088 M
Method in brief: as §1

| Sequence | folding enthalpy [1] [kcal/mol] | Tm [2] [°C] |
| --- | --- | --- |
| GATCGGTCTGCCGATC ((((((....)))))) | -41.8 | 62.1 |
| GCTTACGAAAGTAAAGC ((((((....))).))) | -23.8 | 49.6 |
| GGGATCGGAAACGACCCC (((.(((....))).))) | -37.5 | 52.4 |
| GACCGACGAAAGTCTGTC (((.(((....))).))) | -31.1 | 48.7 |
| GCCTCCGAAAGGACGGC ((((((....))).))) | -30.9 | 56.5 |
| GACCACGGAAACGCGGTC ((((.((....)).)))) | -49 | 53.2 |
| GATCCTACACAGGATC ((((((....)))))) | -35.9 | 51.6 |
| GAGGCCGGAAACAGCCCC (.(((.(....).))).) | -10.6 | 27.2 |
| GTTTCTCCGAAAGGAAAC (((..(((....)))))) | -14.8 | 33 |
| GACTAGAAATAGTC (((((....))))) | -15.7 | 37.6 |
| CTTGCGAAAGCAAG (((((....))))) | -16.9 | 58.8 |
| GATCTATGGTTAGATC ((((((....)))))) | -36 | 41.5 |
| CGATCGGAAACGACATCG ((((((....)))..))) | -24 | 32 |
| GCCATCGAAAGATATGGC ((((((....)))..))) | -32 | 46.6 |
| GCAAAGCGAAAGCGTAGC ((.(.((....)).).)) | -17.1 | 55.9 |
| GGAGCCGAAAGGCCGTCC ((((((....)))..))) | -9.47 | 36.3 |
| GGCCGGCGAAAGCCCGCC (((.(((....))).))) | -29.9 | 59.7 |
| GTCGCCTCGAAAGAGGAC (((..(((....)))))) | -9.5 | 31.3 |
| GATCCTGTTGAGGATC ((((((....)))))) | -33.9 | 53.2 |
| GATCCAACAGTGGATC ((((((....)))))) | -32.1 | 47.1 |
| GTGACCGAAAGGTGGCAC ((((((....)))..))) | -16.3 | 40.7 |
| GATCCTTGCGAGGATC ((((((....)))))) | -49.1 | 54.8 |
| GACGTCCGAAAGGAAGTC (((.(((....))).))) | -34.7 | 54.7 |
| GATCTTTAGGAAGATC ((((((....)))))) | -28.5 | 42.6 |

| Sequence | folding enthalpy [1] [kcal/mol] | Tm [2] [°C] |
| --- | --- | --- |
| GATCGTACACACGATC ((((((....)))))) | -40.7 | 54.4 |
| CGTTCCCGGAAACGGACG (((..(((....)))))) | -21.6 | 35.3 |
| GATTGCGAAAGCAAAATC ((((((....)))..))) | -13.1 | 35.3 |
| GCGTAGAAACGC ((((....)))) | -18.6 | 48 |
| GATCCGCGAACGGATC ((((((....)))))) | -42.3 | 58.9 |
| GAAGAGCGAAAGCTATTC (((.(((....))).))) | -31 | 50 |
| ACCCGGAAACGGGT (((((....))))) | -19.5 | 58.1 |
| GATCACAGACGTGATC ((((((....)))))) | -37 | 57 |
| GCTACGCGAAAGCACAGC (((..((....))..))) | -21.2 | 46.5 |
| GTGTGAGAAATCACAC ((((((....)))))) | -30.9 | 55.8 |
| GAGAGAGGAAACTCTCCC (.(((((....))))).) | -17 | 37 |
| GCGTGAGAACGC ((((....)))) | -18.9 | 64.2 |
| GCTACCGAAAGGTAAGC ((((((....))).))) | -35 | 53.2 |
| GCGATCGAAAGATCTCGC ((((((....)))..))) | -20.2 | 44.1 |
| GATCACATATGTGATC ((((((....)))))) | -41.9 | 58.9 |
| GATAGCCCGAAAGGGATC (((..(((....)))))) | -8.63 | 32.6 |
| GCCTTGCGAAAGCACTGC ((..(((....)))..)) | -8.58 | 40.3 |
| GCTGAGCGAAAGCGTAGC (((..((....))..))) | -21.8 | 62 |
| GCCATTCGAAAGAAAGGC (((.(((....))).))) | -37 | 49.3 |
| GCTTATGGAAACGTAAGC (((((.(....).))))) | -44 | 45.1 |
| GTTGCGGGAAACCGTAAC (((.(((....))).))) | -34.3 | 51.2 |
| GACTGCGAAAGCATGGTC ((((((....)))..))) | -14.9 | 42.7 |
| GATCTGAGAACAGATC ((((((....)))))) | -27.5 | 45.1 |
| GTGCGTGGAAACGTGCAC ((((..(....)..)))) | -25.3 | 50.8 |

| Sequence | folding enthalpy [1] [kcal/mol] | Tm [2] [°C] |
| --- | --- | --- |
| GCGAAGCGAAAGCCACGC (((..((....))..))) | -8.54 | 42.5 |
| GCCTTCGAAAGAAACGGC ((((((....)))..))) | -23.7 | 36.2 |
| ACGAAGAAATTCGT (((((....))))) | -18.1 | 38 |
| GATCGCCCAAGCGATC ((((((....)))))) | -23 | 66.7 |
| GTGAACGGAAACGTTCAC (((((((....))))))) | -30 | 67.8 |
| GATCGACTATCGATC ((((((...)))))) | -35.2 | 49.3 |
| GATCGAACAATCGATC ((((((....)))))) | -31.3 | 47.4 |
| TACCGGAAACGGTA (((((....))))) | -16 | 50.2 |
| GGAATCGCGAAAGCGTCC (((..(((....)))))) | -8.44 | 29.2 |
| GATCCTCCAAGGATC ((((((...)))))) | -31.8 | 53.7 |
| GCGATTCGAAAGAAGCGC (((.(((....))).))) | -39.7 | 68.7 |
| GAGGCCGAAAGGCCCTC ((((((....))).))) | -9.16 | 58 |
| GCGCCGGGAAACCGGTGC ((.((((....)))).)) | -31.5 | 69 |
| GATGGGCGAAAGCCATC (((.(((....)))))) | -18.2 | 52.5 |
| GGCGGGGCGAAAGCCGCC (((..(((....)))))) | -19.9 | 68.6 |
| GCGTTCAACGC ((((...)))) | -23.1 | 56.8 |
| GAGACCGAAAGGTGACTC ((((((....)))..))) | -13.8 | 35.6 |
| GCGATTTTCGC ((((...)))) | -22 | 52.3 |
| GATCTTCCCCAAGATC ((((((....)))))) | -35.2 | 41.6 |
| GCCTGAGGAAACTCAGAC (.(((((....))))).) | -16.7 | 40.7 |
| GCCGTTCGAAAGAAAGGC (((.(((....))).))) | -28.8 | 59.3 |
| GCTATCGGAAACGATGGC ((.((((....)))).)) | -47.6 | 52.9 |
| GCGTCACTACGC ((((....)))) | -25.3 | 52.8 |
| GGAGCGCGAAAGCGTTCC (((.(((....))).))) | -35 | 67.6 |

| Sequence | folding enthalpy [1] [kcal/mol] | Tm [2] [°C] |
| --- | --- | --- |
| GATCGATGACTCGATC ((((((....)))))) | -30.5 | 49.5 |
| GTTGACGAAAGTCGTAAC ((((((....)))..))) | -11.1 | 32.9 |
| GATCATCCACATGATC ((((((....)))))) | -34.7 | 46.4 |
| GTGTTGGGAAACTAACGC (.(((.(....).))).) | -25.5 | 35.9 |
| GCTCGTCGAAAGACCAGC (((.(((....))).))) | -15.2 | 45.1 |
| GCGCGAGGAAACCCGCAC (.(((.(....).))).) | -16.8 | 38.1 |
| AGAATCAGAAATGGTTCT ((((.((....)).)))) | -26.5 | 30.6 |
| GGGTTAGGAAACTAACTC (.(((((....))))).) | -25.8 | 42.3 |
| GATCGTCGATACGATC ((((((....)))))) | -38.5 | 54.7 |
| GCGTGGCGAAAGCCGTGC ((..(((....)))..)) | -19.2 | 57.4 |
| GGGCCGCCGAAAGGCCCC (((..(((....)))))) | -13.6 | 64.1 |
| GATCTCTTCAGAGATC ((((((....)))))) | -40.9 | 60.1 |
| GCTTCCCCGAAAGGGAGC (((..(((....)))))) | -19.2 | 46.6 |
| GATCCCTAAGGGATC ((((((...)))))) | -38.4 | 60.2 |
| GCATAGCGAAAGCCGTGC (((..((....))..))) | -17.5 | 39.6 |
| GGTGGGGGAAACCTCGCC ((.(.((....)).).)) | -30.8 | 45.6 |
| GTATAGGGAAACCCATAC ((((.((....)).)))) | -16.1 | 31.8 |
| GCCGTAGGAAACTACAGC ((.((((....)))).)) | -11.7 | 39.6 |
| GATCAACTCGTTGATC ((((((....)))))) | -42.6 | 57.5 |
| GCGTCTAGACGC ((((....)))) | -31 | 58.6 |
| GCGTACGGAAACGTATGC ((.((((....)))).)) | -40.1 | 55.9 |
